Activity, GI50 and IC50 data for 24 compounds are collected here from ChEMBL document CHEMBL1142438, “Pivaloyloxymethyl-modified isoprenoid bisphosphonates display enhanced inhibition of cellular geranylgeranylation” (Bioorg Med Chem, 2008).

The target of experiment [1] is T1, Geranylgeranyl pyrophosphate synthase (Homo sapiens) (UniProt O95749).
T1 sequence (whole entry): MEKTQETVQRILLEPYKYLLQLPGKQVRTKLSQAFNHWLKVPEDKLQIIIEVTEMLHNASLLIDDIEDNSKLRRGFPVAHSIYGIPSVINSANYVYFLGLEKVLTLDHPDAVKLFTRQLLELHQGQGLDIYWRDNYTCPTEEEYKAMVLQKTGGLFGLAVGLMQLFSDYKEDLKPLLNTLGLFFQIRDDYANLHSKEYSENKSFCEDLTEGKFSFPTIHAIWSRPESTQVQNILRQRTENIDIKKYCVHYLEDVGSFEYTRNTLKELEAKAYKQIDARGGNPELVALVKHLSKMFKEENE
The experiment in a line: Inhibition of human recombinant GGDPS expressed in BL21 gold bacteria at 10 uM relative to control. On the set-up: scale not given: the % may be the effect or the level left. The gist of the method: (§1)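 GST-tagged recombinant human GGDPS expressed in BL21 gold E. coli (IPTG induction), glutathione-affinity purified. Reaction: 20 µM FPP, 40 µM [14C]IPP in 50 mM imidazole pH 7.5, 0.5 mM MgCl2, 0.5 mM ZnCl2. 10-min inhibitor preincubation, substrates added together, 1 h at 37 °C. [14C]GGPP extracted into butanol and counted by scintillation; activity as % of control, n = 3.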

For experiment [2], the system named is K562. The experiment in a line: Inhibition of Rap1a protein modification in human K562 cells by Western blot relative to lovastatin. The class given is functional. Summed up:
(§2)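 K562 cells in suspension culture (5 × 10^6 cells/5 ml, fresh medium) exposed 24 h to 1, 2.5, 5, 10, 25 or 50 µM compound. Protein quantified by BCA, resolved on 12% SDS gel, transferred to PVDF, probed for Rap1a with primary then secondary antibody (45 min each), ECL detection.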
(In general: A western blot detects proteins with antibodies after separation by electrophoresis.)

Experiment [3] concerns K562. The experiment in a line: Growth inhibition of human K562 cells after 24 hrs. Conditions: K562, 24 h. The class given is functional. Summed up: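 K562 leukaemia cells (ATCC, grown per ATCC protocol), asynchronous suspension cultures at 5 × 10^6 cells/5 ml in fresh medium, exposed to compound for 24 h. Growth followed by 3H-thymidine incorporation. GI50 taken from quadruplicate dose–response curves.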

Experiment [4] has as its system K562. Description: Inhibition of Rap1a protein geranylgernaylation modification in human K562 cells upto 10 uM by Western blot. It counts as functional, cell-based. Summed up: as §2
Experiment [5] relates to K562. Description: Inhibition of Rap1a protein modification in human K562 cells at 50 uM by Western blot. It counts as functional, cell-based. Summed up: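 K562 leukemia suspension cultures (5 × 10^6 cells/5 ml, fresh medium) incubated 24 h with compound, tested over 1, 2.5, 5, 10, 25 and 50 µM. Protein quantified by BCA; lysates run on 12% gel, transferred to PVDF, probed sequentially with primary and secondary antibodies (45 min each) for Rap1a, detected by ECL chemiluminescence.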

The target of experiment [6] is T1, Geranylgeranyl pyrophosphate synthase (Homo sapiens). Description: Inhibition of human recombinant GGDPS expressed in BL21 gold bacteria at 100 uM relative to control. On the set-up: scale not given: the % may be the effect or the level left. The gist of the method:
as §1

Experiment [7] has as its target T2, Farnesyl pyrophosphate synthase (Homo sapiens) (UniProt P14324).
T2 sequence (whole entry): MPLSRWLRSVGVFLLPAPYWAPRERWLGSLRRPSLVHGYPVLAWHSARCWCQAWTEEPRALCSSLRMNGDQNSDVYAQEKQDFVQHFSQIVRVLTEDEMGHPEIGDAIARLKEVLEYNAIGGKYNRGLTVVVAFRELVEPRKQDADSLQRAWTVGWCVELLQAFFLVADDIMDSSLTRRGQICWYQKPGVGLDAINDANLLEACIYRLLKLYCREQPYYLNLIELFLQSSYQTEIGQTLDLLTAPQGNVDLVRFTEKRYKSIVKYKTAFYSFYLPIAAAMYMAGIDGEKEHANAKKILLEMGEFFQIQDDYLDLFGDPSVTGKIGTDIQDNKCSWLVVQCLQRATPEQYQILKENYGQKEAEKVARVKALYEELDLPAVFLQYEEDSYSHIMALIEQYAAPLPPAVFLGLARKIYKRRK
The experiment in a line: Inhibition of human recombinant FDPS expressed in BL21 gold bacteria at 100 uM relative to control. On the set-up: scale not given: the % may be the effect or the level left. Summed up: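 GST-tagged recombinant human FDPS expressed in BL21 gold E. coli (IPTG induction), glutathione-affinity purified. Reaction: 20 µM GPP, 40 µM [14C]IPP in 50 mM Tris pH 7.7, 10 mM NaF, 2 mM MgCl2, 1 mg/mL BSA. 10-min enzyme–inhibitor preincubation, substrates added, 1 h at 37 °C. Butanol-extracted product counted by scintillation; n = 3.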

Experiment [8] has as its target T3, Farnesyl pyrophosphate synthase (Homo sapiens, UniProt P14324).
T3 sequence (P14324 whole entry): T2 sequence (whole entry)
Description: Inhibition of human recombinant FDPS expressed in BL21 gold bacteria. The gist of the method: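 GST-tagged recombinant human enzyme expressed in BL21 gold bacteria (IPTG induction), purified by affinity chromatography or glutathione agarose. Reaction: 20 µM GPP, 40 µM 14C IPP in 50 mM Tris pH 7.7, 10 mM NaF, 2 mM MgCl2, 1 mg/mL BSA. 10-min preincubation with inhibitor, substrates then added; 1 h at 37 °C. Products extracted with saturated butanol; 14C incorporation by scintillation counting; n = 3.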

Activity calls are given as the source filed them. No cut-off for these calls is given here.

One may read the GI50 as the concentration at which growth is held to half of that of the control. For the compound `CC(C)=CCC/C(C)=C/CC/C(C)=C/CC(P(=O)(OCOC(=O)C(C)(C)C)OCOC(=O)C(C)(C)C)P(=O)(OCOC(=O)C(C)(C)C)OCOC(=O)C(C)(C)C`, the figures for the Activity in experiment [1] and in experiment [2] were 96% and 10 µM, respectively. In experiment [3], this compound returned a GI50 of 7.9 µM.

In the case of `CC(C)=CCC/C(C)=C/CC(CC=C(C)C)(P(=O)(O)O)P(=O)(O)O`, the results for the Activity in experiment [1] and in experiment [2] were 38% and 25 µM, respectively. In experiment [3], this compound yielded a 50% growth inhibitory concentration (GI50) above 100 µM.

Take `CC(C)=CCC/C(C)=C\CC(CC=C(C)C)(P(=O)(OCOC(=O)C(C)(C)C)OCOC(=O)C(C)(C)C)P(=O)(OCOC(=O)C(C)(C)C)OCOC(=O)C(C)(C)C`: the Activity in experiment [2] is 5 µM. For the same compound, the outcome in experiment [4] was Active. Besides, the GI50 in experiment [3] came to 21 µM. Also, the result in experiment [5] was inactive.

Consider `CC(C)=CCC/C(C)=C\CC/C(C)=C/CC(P(=O)(OCOC(=O)C(C)(C)C)OCOC(=O)C(C)(C)C)P(=O)(OCOC(=O)C(C)(C)C)OCOC(=O)C(C)(C)C`, for which the Activity in experiment [2] is 10 µM. The compound also registered a GI50 in experiment [3] of 2.7 µM.

For the compound `CC(C)=CCC/C(C)=C\CC(P(=O)(O)O)P(=O)(O)O`, the Activity in experiment [2] is above 50 µM. The compound also registered a concentration for 50% growth inhibition (GI50) in experiment [3] above 100 µM. For the same compound, in experiment [5], the outcome was inactive.

`CC(C)=CCC/C(C)=C/CC(P(=O)(OCOC(=O)C(C)(C)C)OCOC(=O)C(C)(C)C)P(=O)(OCOC(=O)C(C)(C)C)OCOC(=O)C(C)(C)C`: the Activity in experiment [2] turned out to be 10 µM; in experiment [6], 100%; in experiment [7], 99%. In experiment [3], this compound came in with a GI50 of 8.1 µM. For the same compound, in experiment [5], the result was inactive.

One may read the IC50 as the midpoint of a concentration-inhibition curve. In experiment [2], `CC(C)=CCC/C(C)=C\CC(CC=C(C)C)(P(=O)(O)O)P(=O)(O)O` came in with an Activity of 50 µM. Also, the GI50 in experiment [3] was above 100 µM. In experiment [8], the IC50 was above 100 µM. The result in experiment [5] was inactive.

As to `CC(C)=CCC/C(C)=C/CC/C(C)=C/CC(P(=O)(O)O)P(=O)(O)O`, the Activity in experiment [1] was found to be 42%; in experiment [2] it was 10 µM. In experiment [3], this compound yielded a GI50 of 90 µM.

For `CC(C)=CCC/C(C)=C/CC(C/C=C(\C)CCC=C(C)C)(P(=O)(O)O)P(=O)(O)O` [DIGERANYL BISPHOSPHONATE], the Activity in experiment [2] is 25 µM. In experiment [3], this compound gave a GI50 above 100 µM.

Turning to `CC(C)=CCC/C(C)=C/CC(CC=C(C)C)(P(=O)(OCOC(=O)C(C)(C)C)OCOC(=O)C(C)(C)C)P(=O)(OCOC(=O)C(C)(C)C)OCOC(=O)C(C)(C)C`, the Activity in experiment [1] is 101%; in experiment [2], 1 µM. The compound also returned a GI50 in experiment [3] of 5.2 µM. In experiment [5], the outcome was inactive.

The compound `CC(C)=CCC(CC=C(C)C)(P(=O)(O)O)P(=O)(O)O` gave an Activity in experiment [2] above 50 µM. The compound also had a GI50 in experiment [3] above 100 µM. Also, the outcome in experiment [5] was inactive.

In turn, `CC(C)=CCC/C(C)=C/CC/C(C)=C\CC(P(=O)(O)O)P(=O)(O)O` returned an Activity in experiment [2] above 50 µM.

Turning to `CC(C)=CCC/C(C)=C/CC/C(C)=C\CC(P(=O)(OCOC(=O)C(C)(C)C)OCOC(=O)C(C)(C)C)P(=O)(OCOC(=O)C(C)(C)C)OCOC(=O)C(C)(C)C`, in experiment [2], the Activity is above 50 µM. In experiment [3], this compound showed a GI50 of 2 µM.

As for `CC(C)=CCC/C(C)=C/CC(P(=O)(O)O)P(=O)(O)O`, the Activity in experiment [2] is above 50 µM; in experiment [6], 51%; in experiment [7], 11%. This compound also gave a GI50 in experiment [3] above 100 µM. Also, in experiment [8], the IC50 worked out at 20 µM. Further, in experiment [5], the outcome was inactive.

As for `CC(C)=CCC/C(C)=C/CC(C/C=C(\C)CCC=C(C)C)(P(=O)(OCOC(=O)C(C)(C)C)OCOC(=O)C(C)(C)C)P(=O)(OCOC(=O)C(C)(C)C)OCOC(=O)C(C)(C)C`, the figures for the Activity in experiment [1] and in experiment [2] were 96% and 10 µM, respectively. This compound came in with a GI50 in experiment [3] of 58 µM.

Regarding `CC(C)=CCC/C(C)=C\CC(C/C=C(\C)CCC=C(C)C)(P(=O)(O)O)P(=O)(O)O`, in experiment [2], the Activity was 25 µM. The compound also had a GI50 in experiment [3] above 100 µM.

`CC(C)=CCC/C(C)=C\CC/C(C)=C\CC(P(=O)(OCOC(=O)C(C)(C)C)OCOC(=O)C(C)(C)C)P(=O)(OCOC(=O)C(C)(C)C)OCOC(=O)C(C)(C)C` yielded an Activity in experiment [2] above 50 µM. In addition, the GI50 in experiment [3] worked out at 2.9 µM.

`CC(C)=CCC/C(C)=C\CC(C/C=C(\C)CCC=C(C)C)(P(=O)(OCOC(=O)C(C)(C)C)OCOC(=O)C(C)(C)C)P(=O)(OCOC(=O)C(C)(C)C)OCOC(=O)C(C)(C)C`: the Activity in experiment [2] was 25 µM. In addition, the GI50 in experiment [3] was above 100 µM.

`CC(C)=CCC/C(C)=C\CC(C/C=C(/C)CCC=C(C)C)(P(=O)(O)O)P(=O)(O)O` returned an Activity in experiment [2] of 25 µM. For the same compound, in experiment [3], the GI50 was above 100 µM.

As for `CC(C)=CCC/C(C)=C\CC(C/C=C(/C)CCC=C(C)C)(P(=O)(OCOC(=O)C(C)(C)C)OCOC(=O)C(C)(C)C)P(=O)(OCOC(=O)C(C)(C)C)OCOC(=O)C(C)(C)C`, the Activity in experiment [2] was found to be 10 µM. This compound registered a GI50 in experiment [3] above 100 µM.

As to `CC(C)=CCC/C(C)=C\CC/C(C)=C/CC(P(=O)(O)O)P(=O)(O)O`, the Activity in experiment [2] came to 50 µM.

As for `CC(C)=CCC/C(C)=C\CC/C(C)=C\CC(P(=O)(O)O)P(=O)(O)O`, in experiment [2], the Activity was above 50 µM.

As for `CC(C)=CCC/C(C)=C\CC(P(=O)(OCOC(=O)C(C)(C)C)OCOC(=O)C(C)(C)C)P(=O)(OCOC(=O)C(C)(C)C)OCOC(=O)C(C)(C)C`, the Activity in experiment [2] is above 50 µM. Moreover, growth in experiment [3] was halved (GI50) at 7 µM. In addition, the result in experiment [5] was inactive.

In experiment [2], `CC(C)=CCC(CC=C(C)C)(P(=O)(OCOC(=O)C(C)(C)C)OCOC(=O)C(C)(C)C)P(=O)(OCOC(=O)C(C)(C)C)OCOC(=O)C(C)(C)C` came in with an Activity of 5 µM. Moreover, the result in experiment [4] was Active. In experiment [3], this compound gave a GI50 of 7.7 µM.
